In ChEMBL document CHEMBL1124798, “Design of peptidomimetic delta opioid receptor antagonists using the message-address concept” (J Med Chem, 1990):

Legend:
[1] = target: Mu-type opioid receptor (Cavia porcellus) (UniProt P97266); test: Opioid receptor mu antagonistic activity was measured by the displacement of morphine in the guinea pig ileum at a concentration of 100 nM; type: functional, tissue-based
Outline: (§1)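 Guinea pig ileum. Antagonist (nM, as stated on line) incubated 15 min before testing. Agonists: morphine (μ) and ethylketazocine (κ).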

[2] = target: Kappa-type opioid receptor (Cavia porcellus) (UniProt P41144); test: Opioid receptor kappa antagonistic activity was measured by the displacement of ethylketazocine in the guinea pig ileum at a concentration of 100 nM; type: functional, tissue-based; outline: as §1
Chain of Kappa-type opioid receptor (Cavia porcellus) (P41144 whole entry): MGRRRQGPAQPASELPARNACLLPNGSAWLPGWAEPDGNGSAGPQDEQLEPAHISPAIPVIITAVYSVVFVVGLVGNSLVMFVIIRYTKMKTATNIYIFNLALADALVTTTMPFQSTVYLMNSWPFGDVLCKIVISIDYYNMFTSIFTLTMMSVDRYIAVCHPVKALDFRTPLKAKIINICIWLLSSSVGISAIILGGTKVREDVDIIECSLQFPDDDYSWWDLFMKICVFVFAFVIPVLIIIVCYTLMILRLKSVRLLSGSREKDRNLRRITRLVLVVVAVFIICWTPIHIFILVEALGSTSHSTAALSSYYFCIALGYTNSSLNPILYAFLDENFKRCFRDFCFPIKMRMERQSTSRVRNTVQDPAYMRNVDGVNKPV

[3] = target: Delta-type opioid receptor (Mus musculus) (UniProt P32300); test: Antagonist potency was determined as the ratio of [antagonist] to (IC50 ratio-1) for opioid receptor delta 1; type: functional
Chain of Delta-type opioid receptor (Mus musculus) (P32300 whole entry): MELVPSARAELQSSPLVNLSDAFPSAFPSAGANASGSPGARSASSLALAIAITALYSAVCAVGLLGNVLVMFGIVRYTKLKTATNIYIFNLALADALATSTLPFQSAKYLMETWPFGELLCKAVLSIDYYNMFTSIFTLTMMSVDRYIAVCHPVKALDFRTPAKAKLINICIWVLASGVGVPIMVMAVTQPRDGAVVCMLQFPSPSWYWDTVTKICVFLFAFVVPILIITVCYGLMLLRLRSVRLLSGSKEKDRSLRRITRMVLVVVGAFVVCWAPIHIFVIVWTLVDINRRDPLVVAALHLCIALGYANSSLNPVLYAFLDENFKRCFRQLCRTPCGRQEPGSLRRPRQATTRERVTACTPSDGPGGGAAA
Outline: (§2)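 Ke (nM) = [antagonist]/(IC50 ratio − 1). IC50 ratio is agonist IC50 with antagonist over the control IC50 in the same preparation. Antagonist preincubated 15 min. Agonists: DADLE in mouse vas deferens (δ); morphine (μ) and ethylketazocine (κ) in guinea pig ileum. n ≥ 3.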

[4] = target: Delta-type opioid receptor (Mus musculus) (UniProt P32300); test: Opioid receptor delta 1 antagonistic activity was measured by the displacement of DADLE in the mouse vas deferens at tha concentration of 200 nM; type: functional
Outline: (§3)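 Mouse vas deferens. Antagonist (nM, as stated on line) incubated with the preparation 15 min before testing. δ agonist [D-Ala2,D-Leu5]enkephalin.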

[5] = target: Opioid receptors; delta & kappa (Homo sapiens) (UniProt P41145+P41143); test: Selectivity ratio was determined from Ke value of Opioid receptor kappa 1 and Opioid receptor delta 1; type: protein assay; settings: Cavia porcellus
Chain of Opioid receptors; delta & kappa (Homo sapiens) (P41143 whole entry, looked up): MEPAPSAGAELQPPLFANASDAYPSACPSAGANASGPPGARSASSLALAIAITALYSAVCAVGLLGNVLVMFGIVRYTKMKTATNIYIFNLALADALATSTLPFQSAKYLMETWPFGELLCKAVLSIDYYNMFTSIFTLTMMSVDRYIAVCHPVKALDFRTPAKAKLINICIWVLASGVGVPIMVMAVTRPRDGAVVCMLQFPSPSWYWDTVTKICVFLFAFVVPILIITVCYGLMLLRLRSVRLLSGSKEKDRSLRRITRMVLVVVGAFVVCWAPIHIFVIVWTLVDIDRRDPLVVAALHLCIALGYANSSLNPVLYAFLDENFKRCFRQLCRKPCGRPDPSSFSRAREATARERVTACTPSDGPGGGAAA
Chain of Opioid receptors; delta & kappa (Homo sapiens) (P41145 whole entry, looked up): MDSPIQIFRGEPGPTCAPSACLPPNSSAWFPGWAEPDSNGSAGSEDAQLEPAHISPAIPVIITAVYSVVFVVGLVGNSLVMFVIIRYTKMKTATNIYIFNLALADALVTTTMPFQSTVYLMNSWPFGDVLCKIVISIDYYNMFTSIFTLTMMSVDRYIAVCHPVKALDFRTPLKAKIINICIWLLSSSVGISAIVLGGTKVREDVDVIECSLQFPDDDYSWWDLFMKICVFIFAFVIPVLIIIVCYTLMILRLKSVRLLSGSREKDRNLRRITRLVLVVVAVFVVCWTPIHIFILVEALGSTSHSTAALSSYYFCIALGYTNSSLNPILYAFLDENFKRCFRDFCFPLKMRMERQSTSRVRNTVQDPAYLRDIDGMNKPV
Outline: (§4)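 Ratios of Ke values, μ/δ or κ/δ. Each Ke = [antagonist]/(IC50 ratio − 1). δ from DADLE in mouse vas deferens; μ (morphine) and κ (ethylketazocine) in guinea pig ileum. 15 min antagonist preincubation, n ≥ 3.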

[6] = target: Mu-type opioid receptor (Cavia porcellus) (UniProt P97266); test: Antagonist potency was determined as the ratio of [antagonist] to (IC50 ratio-1) for Opioid receptor mu 1; type: functional; outline: as §2
[7] = target: Kappa-type opioid receptor (Cavia porcellus) (UniProt P41144); test: Opioid receptor kappa 1 antagonistic activity was measured by the displacement of ethylketazocine in the guinea pig ileum at a concentration of 100 nM; type: functional, tissue-based; outline: as §1
[8] = target: Delta-type opioid receptor (Mus musculus) (UniProt P32300); test: Opioid receptor delta antagonistic activity was measured by the displacement of DADLE in the mouse vas deferens at tha concentration of 200 nM; type: functional; outline: as §3
[9] = target: Opioid receptors; mu & delta (Homo sapiens) (UniProt P41143+P35372); test: Selectivity ratio was determined from Ke value of Opioid receptor mu 1 and Opioid receptor delta 1; type: protein assay; settings: Cavia porcellus; outline: as §4
Chain of Opioid receptors; mu & delta (Homo sapiens) (P35372 whole entry, looked up): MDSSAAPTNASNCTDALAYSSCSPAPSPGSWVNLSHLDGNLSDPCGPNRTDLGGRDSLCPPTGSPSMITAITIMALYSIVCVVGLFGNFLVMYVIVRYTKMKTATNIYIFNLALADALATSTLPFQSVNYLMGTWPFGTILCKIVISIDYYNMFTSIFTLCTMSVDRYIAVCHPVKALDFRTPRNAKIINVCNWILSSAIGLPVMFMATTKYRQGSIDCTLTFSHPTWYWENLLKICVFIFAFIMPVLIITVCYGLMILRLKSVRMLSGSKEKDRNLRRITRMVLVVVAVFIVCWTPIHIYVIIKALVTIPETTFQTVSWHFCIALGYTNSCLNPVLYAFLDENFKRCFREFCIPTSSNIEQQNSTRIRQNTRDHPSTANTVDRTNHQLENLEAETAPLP
Chain of Opioid receptors; mu & delta (Homo sapiens) (P41143 whole entry, looked up): as the sequence (P41143 whole entry, looked up) above

[10] = target: Mu-type opioid receptor (Cavia porcellus) (UniProt P97266); test: Opioid receptor mu 1 antagonistic activity was measured by the displacement of morphine in the guinea pig ileum at a concentration of 100 nM; type: functional, tissue-based; outline: as §1
[11] = target: Kappa-type opioid receptor (Cavia porcellus) (UniProt P41144); test: Antagonist potency was determined as the ratio of [antagonist] to (IC50 ratio-1) for Opioid receptor kappa 1; type: functional; outline: as §2
[12] = target: Mu-type opioid receptor (Cavia porcellus) (UniProt P97266); test: Opioid receptor mu 1 antagonistic activity was measured by the displacement of morphine in the guinea pig ileum at a concentration of 200 nM; type: functional, tissue-based; outline: as §1
[13] = target: Kappa-type opioid receptor (Cavia porcellus) (UniProt P41144); test: Opioid receptor kappa 1 antagonistic activity was measured by the displacement of ethylketazocine in the guinea pig ileum at a concentration of 200 nM; type: functional, tissue-based; outline: as §1
[14] = target: Mu-type opioid receptor (Cavia porcellus) (UniProt P97266); test: Opioid receptor mu antagonistic activity was measured by the displacement of morphine in the guinea pig ileum at a concentration of 200 nM; type: functional, tissue-based; outline: as §1
[15] = target: Kappa-type opioid receptor (Cavia porcellus) (UniProt P41144); test: Opioid receptor kappa antagonistic activity was measured by the displacement of ethylketazocine in the guinea pig ileum at a concentration of 200 nM; type: functional, tissue-based; outline: as §1
[16] = target: T1, Kappa-type opioid receptor (Cavia porcellus, UniProt P41144); test: Binding affinity was measured by the displacement of [3H]- EK in guinea pig brain membrane of opioid receptor kappa; type: cell membranes
T1 sequence (P41144 whole entry): as the sequence (P41144 whole entry) above
Outline: (§5)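 Radioligand displacement from guinea pig brain membranes, modified Werling method. μ sites: [3H]DAMGO. δ sites: [3H]DADLE with 1 μM DAMGO. κ sites: [3H]ethylketazocine with 1 μM DAMGO.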

Mu-type opioid receptor [17] = target: T2, Mu-type opioid receptor (Cavia porcellus, UniProt P97266); test: Binding affinity was measured by the displacement of [3H]- DAMGO in guinea pig brain membrane of Opioid receptor mu 1; type: cell membranes; outline: as §5
T2 sequence (P97266 whole entry): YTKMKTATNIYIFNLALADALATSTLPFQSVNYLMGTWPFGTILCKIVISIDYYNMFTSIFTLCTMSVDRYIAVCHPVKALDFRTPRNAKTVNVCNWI

Mu-type opioid receptor [18] = target: T2, Mu-type opioid receptor; test: Binding affinity was measured by the displacement of [3H]- DAMGO in guinea pig brain membrane of opioid receptor mu; type: cell membranes; outline: as §5
[19] = target: T1, Kappa-type opioid receptor; test: Binding affinity was measured by the displacement of [3H]- EK in guinea pig brain membrane of Opioid receptor kappa 1; type: cell membranes; outline: as §5
[20] = target: Mu-type opioid receptor (Cavia porcellus) (UniProt P97266); settings: Ileum, 200 nM
[21] = target: Delta-type opioid receptor (Mus musculus) (UniProt P32300); test: Opioid receptor delta 1 antagonistic activity was measured by the displacement of DADLE in the mouse vas deferens at a concentration of 100 nM; type: functional; outline: as §3
[22] = target: Delta-type opioid receptor (Mus musculus) (UniProt P32300); test: Opioid receptor delta antagonistic activity was measured by the displacement of DADLE in the mouse vas deferens at a concentration of 100 nM; type: functional; outline: as §3

Chain of Mu-type opioid receptor (Cavia porcellus) (P97266 whole entry): as above

| SMILES | IC50 ratio [1] | IC50 ratio [2] | Ke [3] | IC50 ratio [4] | Selectivity ratio [5] | Ke [6] | IC50 ratio [7] | IC50 ratio [8] | Selectivity ratio [9] | IC50 ratio [10] | Ke [11] | IC50 ratio [12] | IC50 ratio [13] | IC50 ratio [15] | Ki [16] | Ki (Mu-type opioid receptor [17]) | Ki (Mu-type opioid receptor [18]) | Ki [19] | other results |
| --- | --- | --- | --- | --- | --- | --- | --- | --- | --- | --- | --- | --- | --- | --- | --- | --- | --- | --- | --- |
| COc1ccc2[nH]c3c(c2c1)C[C@@]1(O)[C@H]2Cc4ccc(O)c5c4[C@@]1(CCN2CC1CC1)[C@H]3O5 | 2.6 | 9.2 | 3.8 nM | 53 | 3.2 | > 63 nM | 9.2 | 53 | > 16 | 2.6 | 12 nM |  |  |  |  |  |  |  |  |
| O=[N+]([O-])c1ccc2[nH]c3c(c2c1)C[C@@]1(O)[C@H]2Cc4ccc(O)c5c4[C@@]1(CCN2CC1CC1)[C@H]3O5 |  |  | 146 nM | 2.4 | > 5.6 | > 230 nM |  | 2.4 | > 1.6 |  | > 870 nM | 1.9 | 1.2 | 1.2 |  |  |  |  | IC50 ratio [14]: 1.9 |
| Oc1ccc2c3c1O[C@H]1c4[nH]c5ccc(F)cc5c4C[C@@]4(O)[C@@H](C2)N(CC2CC2)CC[C@]314 |  |  | 1.9 nM | 104 | 19 | 49 nM |  | 104 | 25 |  | 38 nM | 5.1 | 6.3 | 6.3 | 15 nM | 1.7 nM | 1.7 nM | 15 nM | IC50 ratio [20]: 5.1 |
| Cc1ccc2[nH]c3c(c2c1)C[C@@]1(O)[C@H]2Cc4ccc(O)c5c4[C@@]1(CCN2CC1CC1)[C@H]3O5 | 1.6 | 1.4 | 3.7 nM | 55.4 | > 68 | > 167 nM | 1.4 | 55.4 | > 45 | 1.6 | > 250 nM |  |  |  |  |  |  |  |  |
| Oc1ccc2c3c1O[C@H]1c4c(c5ccccc5n4-c4ccccc4)C[C@@]4(O)[C@@H](C2)N(CC2CC2)CC[C@]314 | 1.7 | 6.7 | 3.1 nM |  | > 49 | > 149 nM | 6.7 |  | > 48 | 1.7 | > 152 nM |  |  |  | 746 nM | 28 nM | 28 nM | 746 nM | IC50 ratio [21]: 33; IC50 ratio [22]: 33 |
